# Cl transport mod – modulates chloride dependent transport by human KCC2; Q9H2X9; KCC2 cells, thallium flux FluoZin-2 fluorescence; B-score of Tl+ flux slope (higher = more flux/activation; lower = inhibition) at 10 µM; hit rate 2.2% among 190,000; AID 1456;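 active = thallium flux slope and its plate-corrected score both differing from the plate sample mean at a set confidence after two filtering rounds, in either direction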;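 note: slope of fluorescence scaled to starting intensity during 10 to 20 s after thallium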
# Target sequence (Q9H2X9 whole entry, looked up): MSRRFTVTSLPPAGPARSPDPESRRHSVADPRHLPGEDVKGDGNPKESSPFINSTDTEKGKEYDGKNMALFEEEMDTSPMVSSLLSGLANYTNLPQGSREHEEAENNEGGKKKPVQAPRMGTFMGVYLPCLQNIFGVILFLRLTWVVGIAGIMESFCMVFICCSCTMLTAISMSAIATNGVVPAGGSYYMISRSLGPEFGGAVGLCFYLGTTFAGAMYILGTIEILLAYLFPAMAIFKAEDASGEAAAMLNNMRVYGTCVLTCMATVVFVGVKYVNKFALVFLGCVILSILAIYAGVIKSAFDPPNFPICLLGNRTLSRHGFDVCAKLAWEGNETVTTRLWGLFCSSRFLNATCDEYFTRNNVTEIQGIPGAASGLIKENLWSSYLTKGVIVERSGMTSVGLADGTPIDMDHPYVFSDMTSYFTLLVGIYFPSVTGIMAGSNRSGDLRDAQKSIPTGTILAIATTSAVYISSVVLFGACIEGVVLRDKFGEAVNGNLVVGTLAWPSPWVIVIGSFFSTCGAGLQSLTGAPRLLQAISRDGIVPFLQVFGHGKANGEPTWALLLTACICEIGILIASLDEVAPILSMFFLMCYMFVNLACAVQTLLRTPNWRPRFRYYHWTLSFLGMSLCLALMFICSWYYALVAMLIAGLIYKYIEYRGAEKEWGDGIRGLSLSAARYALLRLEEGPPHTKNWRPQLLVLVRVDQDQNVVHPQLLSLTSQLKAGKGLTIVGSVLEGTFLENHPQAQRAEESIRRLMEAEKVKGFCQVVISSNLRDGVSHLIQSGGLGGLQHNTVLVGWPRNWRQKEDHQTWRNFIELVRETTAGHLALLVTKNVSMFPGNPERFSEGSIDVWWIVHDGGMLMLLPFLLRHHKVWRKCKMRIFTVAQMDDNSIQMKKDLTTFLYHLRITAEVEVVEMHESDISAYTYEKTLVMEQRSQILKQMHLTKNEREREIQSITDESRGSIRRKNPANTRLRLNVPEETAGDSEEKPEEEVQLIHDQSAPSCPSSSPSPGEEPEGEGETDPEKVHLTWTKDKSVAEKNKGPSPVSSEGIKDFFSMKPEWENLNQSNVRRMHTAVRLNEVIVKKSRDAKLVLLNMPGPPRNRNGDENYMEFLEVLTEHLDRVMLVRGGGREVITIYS
# PKD1 kinase inh – blocks activity of human protein kinase D1 | Q15139 | PKD1 kinase fluorescence polarization assay | inhibition, % (concentration not given with the values) | hit rate 0.056% among 200,000; in the data active = inhibition above about 50%
# Mdm2 ligase inh – inhibitors of human Mdm2 E3 ubiquitin ligase | hit rate 0.11% among 210,000 | Q00987 | cell-based MDM2 ubiquitination luciferase reporter, 2 h; 0 = plate control, 100 = twice control, blank-subtracted | signal enhancement, % at 5 µM;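 active = signal enhancement of 30% or more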;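 note: luminescence tracks abundance of the self-degrading MDM2-luciferase fusion protein; higher signal means inhibition of MDM2 E3 ligase activity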
#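 Test system: mammalian cells stably expressing self-ubiquitinating, self-degrading MDM2 E3–luciferase fusion; Amount: 2000 cells in each well; Medium: DMEM; Schedule: 4 h settle plus 2 h compound, 37 °C; Technique: SteadyLite luciferase luminescence after 15 min room-temperature reagent incubation; Benchmarks: plate control and blank wells.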
# Arbovirus inh – antivirals against arbovirus infection; arbovirus infection cell-based antiviral screen; inhibition, % at 10 µM; hit rate 0.37% among 200,000; in the data active = inhibition above about 30%
# ROMK mod – modulators of human ROMK potassium channel | P48048 | Tet-inducible ROMK, thallium flux fluorescence; actives lie on both sides | B-score at 10 µM | hit rate 2% among 130,000 | AID 1918;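 active = signal ratio slope over the read window, or its plate-corrected B-score, at least 3 SD from the plate mean, either direction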;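 note: B-score of the F/F0 ratio slope over 7 to 12 s after thallium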
# Calpain2 inh – calpain II (pig) inhibition; hit rate 0.37% among 220,000; AID 1236; inhibition, % at 16 µM; purified calpain II, fluorogenic peptide substrate, 30 min;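 active = inhibition above about 50%, limit read from the data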
# KCC2 sec1 – confirmation of human KCC2 transport modulators. shares compounds with Cl transport mod. HEK293-KCC2, thallium flux, FluoZin2 fluorescence; hits give high values. normalised thallium flux (F/F0 slope) at 10 µM. hit rate 15% among 3,700. AID 1713;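 active = thallium flux slope above the same plate's solvent-only control mean plus 3 SD; inconclusive = the two replicate wells disagree; inactive = no significant difference from solvent-only control wells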
# KCC2 bumet counter – thallium flux despite bumetanide block in KCC2 cells, secondary assay 3. HEK293-KCC2 + bumetanide/ouabain, thallium flux FluoZin2; hits give high values. hit rate 49% among 3,700. shares compounds with Cl transport mod. normalized thallium flux at 10 µM;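 active = thallium entry rate above the same plate's blocked-transporter control wells by more than 3 SD; inconclusive = the two repeat wells disagree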;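 note: raw slope of fluorescence over initial fluorescence between 10 and 20 s after thallium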
# KCC2 secondary2 – KCC2 (human) modulation, second secondary assay; normalized thallium flux at 10 µM; hit rate 23% among 3,700; HEK293-KCC2, thallium flux FluoZin2 fluorescence; actives lie on both sides; F/F0 rise rate, 10–20 s post-thallium; shares compounds with Cl transport mod;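 active = thallium flux slope more than 3 SD above or below the plate's solvent-only control mean, mostly below; inconclusive = the two repeat wells disagreed; inactive = no significant shift from solvent-only controls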
# HEK counter1 – parental HEK flux effect, counter-screen | AID 1716 | shares compounds with Cl transport mod | thallium flux rate (normalised fluorescence) at 10 µM | HEK293 parental cells, thallium flux FluoZin2, ouabain; baseline-ratio fluorescence slope, 10–20 s after thallium | hit rate 46% among 3,700;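 active = thallium flux rate significantly above the same plate's solvent-only control wells, beyond their mean plus 3 SD; inconclusive = the two replicate wells gave conflicting results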
# KCC2 ouabain – confirmation of human KCC2 modulators with ouabain. shares compounds with Cl transport mod. HEK293-KCC2, thallium flux FluoZin2 fluorescence; bidirectional: low = inhibitor, high = activator. raw Tl+ flux slope (below DMSO = inhibition, above = activation) at 10 µM. hit rate 48% among 3,700. AID 1717;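 active = thallium flux slope beyond 3 SD from same-plate DMSO control mean in most replicates, usually higher, sometimes lower; inconclusive = repeat tests gave conflicting results; inactive = no significant difference from controls in most replicates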;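 note: slope of initial-normalized fluorescence between seconds 10 and 20 after thallium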
# HEK counter2 – parental HEK flux effect, counter-screen 2 | hit rate 33% among 3,700 | shares compounds with Cl transport mod | thallium flux slope at 10 µM | AID 1718 | HEK293 parental, thallium flux FluoZin-2 fluorescence slope;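 active = thallium flux slope above the same plate's solvent-control mean plus 3 SD in both duplicate wells; inconclusive = duplicate wells that disagreed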;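 note: run without ouabain in cells lacking the KCC2 cotransporter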
# A number is an active result; – = inactive; ? = inconclusive; · = no result given. A selection: hits, their analogues and other compounds. The true share with any hit is near 3.7%.
SMILES,Cl transport mod,PKD1 kinase inh,Mdm2 ligase inh,Arbovirus inh,ROMK mod,Calpain2 inh,KCC2 sec1,KCC2 bumet counter,KCC2 secondary2,HEK counter1,KCC2 ouabain,HEK counter2
S=c1nc[nH]c2c1cnn2-c1ccccc1,149,·,–,·,·,–,0.052,0.16,0.067,0.093,0.11,0.051
Cc1[nH]c2ccccc2c1/C=C/c1nc2ccccc2c(=O)n1-c1cccc([N+](=O)[O-])c1,–,–,–,–,·,–,·,·,·,·,·,·
CCOC(=O)N1CCN(C(=S)NC(=O)c2c(-c3c(Cl)cccc3Cl)noc2C)CC1,11,–,–,–,–,–,?,0.033,?,0.018,0.032,0.019
O=C(O)c1ccc(N2CCCCS2(=O)=O)cc1,·,–,–,–,–,–,–,–,0.026,–,–,–
CC(C)(C)Nc1nc(OCC(F)(F)F)nc(OCC(F)(F)F)n1,-2.8,–,–,–,·,–,–,–,–,–,0.015,–
Cc1ccccc1C(=O)NC(=S)Nc1ccc(S(=O)(=O)N(C)c2ccccc2)cc1,–,–,–,–,·,–,·,·,·,·,·,·
CCN(CC(=O)Nc1cccc(C#N)c1)CC(=O)Nc1cccc(OC)c1,–,–,–,–,–,–,·,·,·,·,·,·
Fc1cccc2sc(Nc3nc4c(F)cccc4s3)nc12,18,–,–,–,–,–,?,0.036,–,0.052,0.034,?
Cc1cc(C)cc(C(=O)N2CCC(C(N)=O)CC2)c1,·,–,–,–,·,–,·,·,·,·,·,·
CCC(=O)Oc1ccc(C(CC)C(CC)c2ccc(OC(=O)CC)cc2)cc1 (stereo unspecified),11,–,·,–,·,–,–,–,–,–,–,–
CCCCOc1ccc(Cc2c(COCC)[nH]c(=S)[nH]c2=O)cc1,14.7,–,–,–,–,–,?,0.0994,0.0427,0.0261,0.0529,0.0283
O=C(NCc1ccco1)C(=O)NCC1OCCN1C(=O)c1ccc(Cl)cc1 (stereo unspecified),–,·,–,·,–,–,·,·,·,·,·,·
Cc1c(C(=O)Nc2cc(S(=O)(=O)N3CCOCC3)ccc2N2CCOCC2)oc2ccccc12,–,–,–,–,–,–,·,·,·,·,·,·
CCN(CC)c1nc2c(c(=O)n(C)c(=O)n2C)n1CC(=O)c1ccccc1,–,·,–,·,·,–,·,·,·,·,·,·
Cc1nn(CC(=O)O)c2ccccc12,6.6,–,–,–,·,–,–,–,–,–,–,–
O=C(NC1CC1)c1ccc(C2SCC(=O)N2Cc2ccccc2)cc1 (stereo unspecified),–,–,–,–,–,–,·,·,·,·,·,·
O=C(NC(=S)Nc1ccc2c(c1)OCO2)c1ccc(Cl)cc1,8.2,–,–,–,–,–,–,0.012,–,?,0.026,–
O=C(Nc1ccc(Cl)cc1)/C(=C/c1ccc([N+](=O)[O-])cc1)c1nc2ccccc2s1,–,–,–,–,–,–,·,·,·,·,·,·
O=S1(=O)C=C(SCc2ccc(F)cc2)Nc2ccccc21,-4.3,–,–,–,–,–,–,–,–,–,0.027,–
Cc1ccc(-n2c(C)nn(Cc3ccc([N+](=O)[O-])cc3)c2=O)cc1,–,–,–,–,–,–,·,·,·,·,·,·
Brc1ccc2ncnc(Nc3ccc(N4CCOCC4)cc3)c2c1,·,–,–,–,·,–,·,·,·,·,·,·
COc1cc(C(=O)Nc2ccc3c(c2)Cc2ccccc2-3)cc(OC)c1OC,–,–,·,–,–,–,·,·,·,·,·,·
O=C(O)CC(=O)NC12CC3CC(CC(C3)C1)C2,–,–,–,–,–,–,–,–,–,–,–,?
CCc1ccccc1Nc1nc(N)nc(COC(=O)c2cccn2C)n1,-5.6,–,–,–,–,–,–,–,–,–,–,–
CCC(C)/C(C)=N/NC(=O)c1ccc(CSc2nc3ccccc3s2)cc1 (stereo unspecified),–,–,–,–,·,–,·,·,·,·,·,·
SMILES,Cl transport mod,PKD1 kinase inh,Mdm2 ligase inh,Arbovirus inh,ROMK mod,Calpain2 inh,KCC2 sec1,KCC2 bumet counter,KCC2 secondary2,HEK counter1,KCC2 ouabain,HEK counter2
O=C(NC(=S)Nc1ccccc1N1CCCC1)c1cccs1,78.6,·,–,·,·,–,0.0292,0.144,?,?,0.0871,0.0369
O=C(/C=C/c1ccc(Br)cc1)c1ccc(NC(=O)c2ccco2)cc1,–,–,–,–,·,–,·,·,·,·,·,·
CCCCC(O)(CCCC)C(=O)NN(C(=O)OC)c1ccccc1,–,–,–,–,–,–,·,·,·,·,·,·
Cc1ccc(-c2nn(Cc3ccccc3)cc2/C=C/C(=O)O)cc1,-4.5,–,–,–,·,–,–,–,0.025,–,0.013,–
O=[N+]([O-])c1ccc(/C=N/Nc2nc(N3CCCC3)nc(N3CCCC3)n2)o1,6.1,–,–,–,–,–,–,–,–,–,–,–
Nc1nc(SCC(=O)Nc2ccc(Cl)cn2)n[nH]1,12.7,–,–,–,–,–,–,–,–,–,–,–
CC(C)Cc1nc2c(nnn2Cc2ccccc2F)c(=O)[nH]1,–,·,·,·,·,–,·,·,·,·,·,·
Cc1nnc(NC(=O)c2ccc3ccccc3c2)o1,·,–,–,–,–,–,0.012,0.0158,–,0.0107,0.0261,–
CCOc1ccc(NC(=S)NNC(=O)c2ccc(Br)cc2)cc1,23.9,–,–,–,–,–,0.0141,0.0554,–,?,0.0461,?
CC(C)CSC1=NSC2=NC(=O)/C(=C\c3cccs3)C(=N)N12,42,–,–,48,–,–,0.0097,0.089,0.066,0.067,0.075,0.045
Cc1ccc(NC2=C(N3CCOCC3)C(=O)c3ccccc3C2=O)cc1,·,–,–,–,·,–,–,–,0.026,–,?,–
COc1ccc(C(c2nnnn2Cc2cccs2)N2CCN(c3ccccc3F)CC2)cc1 (stereo unspecified),-4.1,–,–,–,·,–,–,?,?,–,0.018,–
Nc1nc(-c2ccc(F)cc2)cc(C(F)(F)F)n1,·,–,–,–,–,–,·,·,·,·,·,·
Cc1ccsc1C(=O)Nc1nnc(-c2ccco2)o1,·,–,–,–,·,–,0.013,0.026,–,0.015,0.03,0.011
CC(=O)Nc1nc2cccc([N+](=O)[O-])c2s1,–,–,–,–,–,–,·,·,·,·,·,·
O=c1c(-c2cnn(-c3ccccc3)c2)coc2cc(O)ccc12,-4.06,–,–,–,–,–,–,0.00593,0.0258,–,?,–
